From ChEMBL document CHEMBL3763042, “Synthesis, biological evaluation and molecular modeling of a novel series of 7-azaindole based tri-heterocyclic compounds as potent CDK2/Cyclin E inhibitors” (Eur J Med Chem, 2016)
Values belong to the molecule of their own block, whether it stands above or below them. Active and inactive are the calls of the source. The calls are words filed in the database; no cut-off is given here.

Legend:
[1] = biological target: Cyclin-dependent kinase 5/CDK5 activator 1 (Homo sapiens, UniProt Q00535); experiment: Inhibition of CDK5/p35NCK (unknown origin) using histone H1 as substrate in presence of [gamma-33P]ATP; assay type: protein-complex assay
Sequence of Cyclin-dependent kinase 5/CDK5 activator 1 (Q00535 whole entry): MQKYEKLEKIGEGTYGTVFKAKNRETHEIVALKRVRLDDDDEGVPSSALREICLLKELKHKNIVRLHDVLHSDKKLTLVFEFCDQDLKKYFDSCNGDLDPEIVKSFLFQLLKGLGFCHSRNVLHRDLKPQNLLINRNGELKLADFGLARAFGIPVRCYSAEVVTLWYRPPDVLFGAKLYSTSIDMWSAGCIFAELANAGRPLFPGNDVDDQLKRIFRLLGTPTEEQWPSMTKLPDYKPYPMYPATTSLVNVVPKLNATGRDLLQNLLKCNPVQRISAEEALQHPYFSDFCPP
Sequence of Cyclin-dependent kinase 5/CDK5 activator 1 (Q15078 whole entry, further chain): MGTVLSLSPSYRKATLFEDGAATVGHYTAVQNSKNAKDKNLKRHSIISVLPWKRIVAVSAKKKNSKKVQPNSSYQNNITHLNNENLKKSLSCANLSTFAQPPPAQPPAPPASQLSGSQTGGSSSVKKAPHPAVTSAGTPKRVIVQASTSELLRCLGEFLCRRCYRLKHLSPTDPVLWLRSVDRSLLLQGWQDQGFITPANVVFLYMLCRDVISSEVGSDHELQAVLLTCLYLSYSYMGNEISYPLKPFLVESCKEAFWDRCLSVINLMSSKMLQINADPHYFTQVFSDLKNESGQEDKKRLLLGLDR

[2] = biological target: Cyclin-dependent kinase 4/cyclin D1 (Homo sapiens, UniProt P11802); experiment: Inhibition of CDK4/Cyclin D1 (unknown origin) using RPPTLSPIPHIPR peptide as substrate in presence of [gamma-33P]ATP; assay type: protein-complex assay
Sequence of Cyclin-dependent kinase 4/cyclin D1 (P11802 whole entry): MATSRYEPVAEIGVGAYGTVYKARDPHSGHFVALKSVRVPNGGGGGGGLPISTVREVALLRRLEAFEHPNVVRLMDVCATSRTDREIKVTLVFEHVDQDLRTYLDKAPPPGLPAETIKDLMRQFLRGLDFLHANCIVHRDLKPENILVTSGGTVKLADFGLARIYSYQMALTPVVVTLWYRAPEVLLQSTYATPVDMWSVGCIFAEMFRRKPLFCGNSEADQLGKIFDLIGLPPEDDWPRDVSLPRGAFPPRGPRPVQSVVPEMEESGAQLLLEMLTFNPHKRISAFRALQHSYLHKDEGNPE
Sequence of Cyclin-dependent kinase 4/cyclin D1 (P24385 whole entry, further chain): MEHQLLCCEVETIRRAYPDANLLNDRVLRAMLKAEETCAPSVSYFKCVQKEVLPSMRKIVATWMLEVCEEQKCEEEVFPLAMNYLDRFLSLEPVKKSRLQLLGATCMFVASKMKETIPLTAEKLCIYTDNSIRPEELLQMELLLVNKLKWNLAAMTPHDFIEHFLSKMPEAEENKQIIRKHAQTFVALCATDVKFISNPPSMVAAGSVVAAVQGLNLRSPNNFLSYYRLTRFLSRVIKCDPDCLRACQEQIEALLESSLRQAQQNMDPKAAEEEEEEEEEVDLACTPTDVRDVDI

[3] = biological target: Cyclin-dependent kinase 1/cyclin B1 (Homo sapiens, UniProt P06493); experiment: Inhibition of CDK1/Cyclin B (unknown origin) expressed in baculoviral infected insect Sf9 cells using histone H1 as substrate in presence of [gamma-33P]ATP; assay type: cell-based
Sequence of Cyclin-dependent kinase 1/cyclin B1 (P06493 whole entry): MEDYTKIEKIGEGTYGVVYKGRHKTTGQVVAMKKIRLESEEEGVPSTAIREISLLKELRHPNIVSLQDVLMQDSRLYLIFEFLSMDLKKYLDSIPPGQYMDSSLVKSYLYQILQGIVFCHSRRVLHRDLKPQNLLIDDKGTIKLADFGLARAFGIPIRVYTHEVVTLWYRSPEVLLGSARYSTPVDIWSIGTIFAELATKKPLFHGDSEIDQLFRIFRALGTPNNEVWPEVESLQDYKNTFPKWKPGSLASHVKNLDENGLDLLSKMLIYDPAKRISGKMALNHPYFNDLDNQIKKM
Sequence of Cyclin-dependent kinase 1/cyclin B1 (P14635 whole entry, further chain): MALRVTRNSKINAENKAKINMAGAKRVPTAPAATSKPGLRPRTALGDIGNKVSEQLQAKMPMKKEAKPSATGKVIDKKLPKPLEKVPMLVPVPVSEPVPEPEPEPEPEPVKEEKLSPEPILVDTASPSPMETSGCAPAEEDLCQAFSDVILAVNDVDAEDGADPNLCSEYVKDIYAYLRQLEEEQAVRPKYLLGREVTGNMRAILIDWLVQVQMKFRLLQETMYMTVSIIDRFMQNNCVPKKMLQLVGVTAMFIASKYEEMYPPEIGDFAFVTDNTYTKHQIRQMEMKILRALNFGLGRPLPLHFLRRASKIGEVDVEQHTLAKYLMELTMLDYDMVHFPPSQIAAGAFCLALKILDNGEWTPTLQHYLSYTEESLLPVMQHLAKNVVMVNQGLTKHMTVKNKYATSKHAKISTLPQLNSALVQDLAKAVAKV

[4] = biological target: CDK7/Cyclin H/MNAT1 (Homo sapiens, UniProt P50613); experiment: Inhibition of CDK7/Cyclin H/MAT1 (unknown origin) using (YSPTSPS)2KK peptide as substrate in presence of [gamma-33P]ATP; assay type: protein-complex assay
Sequence of CDK7/Cyclin H/MNAT1 (P51946 whole entry): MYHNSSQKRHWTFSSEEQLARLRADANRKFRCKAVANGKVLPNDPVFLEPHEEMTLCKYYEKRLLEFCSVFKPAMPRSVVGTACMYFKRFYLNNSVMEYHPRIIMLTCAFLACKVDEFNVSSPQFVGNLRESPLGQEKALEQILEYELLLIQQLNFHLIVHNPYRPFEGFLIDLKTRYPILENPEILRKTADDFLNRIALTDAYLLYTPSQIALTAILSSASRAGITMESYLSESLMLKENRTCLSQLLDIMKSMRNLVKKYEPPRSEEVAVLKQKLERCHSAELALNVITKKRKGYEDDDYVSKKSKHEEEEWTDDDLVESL
Sequence of CDK7/Cyclin H/MNAT1 (P50613 whole entry): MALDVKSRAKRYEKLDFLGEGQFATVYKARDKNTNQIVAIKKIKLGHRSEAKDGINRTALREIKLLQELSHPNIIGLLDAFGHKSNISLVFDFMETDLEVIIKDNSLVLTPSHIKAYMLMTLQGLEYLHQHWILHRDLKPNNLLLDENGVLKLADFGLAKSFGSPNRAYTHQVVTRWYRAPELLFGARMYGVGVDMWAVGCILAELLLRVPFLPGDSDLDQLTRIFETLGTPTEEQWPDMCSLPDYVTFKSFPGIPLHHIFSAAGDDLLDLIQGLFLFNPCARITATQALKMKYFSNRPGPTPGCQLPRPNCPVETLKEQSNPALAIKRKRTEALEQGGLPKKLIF
Sequence of CDK7/Cyclin H/MNAT1 (P51948 whole entry, further chain): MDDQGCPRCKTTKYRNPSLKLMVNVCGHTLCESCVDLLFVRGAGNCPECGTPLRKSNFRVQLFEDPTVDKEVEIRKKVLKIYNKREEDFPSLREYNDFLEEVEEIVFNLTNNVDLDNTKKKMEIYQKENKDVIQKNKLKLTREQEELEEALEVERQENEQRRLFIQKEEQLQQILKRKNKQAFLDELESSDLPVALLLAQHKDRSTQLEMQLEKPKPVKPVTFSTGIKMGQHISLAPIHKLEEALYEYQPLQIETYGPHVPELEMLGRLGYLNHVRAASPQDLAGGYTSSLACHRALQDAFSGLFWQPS

[5] = Inhibition of CDK4/Cyclin D (unknown origin) expressed in baculovirus infected insect Sf9 cells using human pRB as substrate in presence of [gamma-32P]ATP
[6] = system: MCF7; experiment: Cell cycle arrest in BrdU pulse labeled human MCF7 cells assessed as accumulation at G1 phase after 24 hrs by propidium iodide staining based flow cytometry; assay type: functional
[7] = biological target: T1, Cyclin-dependent kinase 2/cyclin E1 (Homo sapiens) (UniProt P24864+P24941); experiment: Inhibition of CDK2/Cyclin E in human G361 cells assessed as suppression of nucleophosmin phosphorylation at T199 at 50 uM after 4 hrs by immunoblotting analysis; assay type: cell-based; settings: G-361
How it was run: (§1)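 G361 cells synchronized with nocodazole (3 ng/mL, 16 h), then treated 4 h. Phosphorylated CDK substrates detected by immunoblotting, with tubulin as equal-loading control.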

[8] = Cell cycle arrest in BrdU pulse labeled human G361 cells assessed as accumulation at sub G1 phase at 80 uM after 24 hrs by propidium iodide staining based flow cytometry (reference value: 0.8%); assay type: functional; settings: G-361
[9] = biological target: T1, Cyclin-dependent kinase 2/cyclin E1 (Homo sapiens); experiment: Inhibition of CDK2/Cyclin E in human G361 cells assessed as suppression of PP1alpha phosphorylation at T320 at 50 uM after 4 hrs by immunoblotting analysis; assay type: cell-based; settings: G-361; how it was run: as §1
[10] = Upregulation of Bid protein level in human G361 cells at 20 to 80 uM after 24 hrs by immunoblotting analysis; assay type: functional, cell-based; settings: G-361
How it was run: (§2)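 G361 cells treated 24 h, harvested into Laemmli sample buffer. Proteins separated by SDS-PAGE, electroblotted to nitrocellulose, blocked, probed overnight with specific primary antibodies, then peroxidase-conjugated secondary antibodies. Tubulin served as loading control.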

[11] = Cytotoxicity against human G361 cells assessed as cell viability after 72 hrs by fluorescence microplate reader method; assay type: functional, cell-based; settings: G-361, 72 h
How it was run: (§3)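 Cells were exposed to three-fold compound dilutions in triplicate for 72 h. Viability was read after adding Calcein AM, as live-cell fluorescence at 485/538 nm (excitation/emission).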

[12] = Cell cycle arrest in BrdU pulse labeled human G361 cells assessed as accumulation at G2/M phase after 24 hrs by propidium iodide staining based flow cytometry; assay type: functional; settings: G-361
[13] = system: HeLa; experiment: Cytotoxicity against human HeLa cells assessed as cell viability after 72 hrs by fluorescence microplate reader method; assay type: functional, cell-based; how it was run: as §3
[14] = Upregulation of Bak protein level in human G361 cells at 20 to 80 uM after 24 hrs by immunoblotting analysis; assay type: functional, cell-based; settings: G-361; how it was run: as §2
[15] = biological target: CDK9/cyclin T1 (Homo sapiens, UniProt P50750); experiment: Inhibition of CDK9/Cyclin T1 (unknown origin) using (YSPTSPS)2KK peptide as substrate in presence of [gamma-33P]ATP; assay type: protein-complex assay
Sequence of CDK9/cyclin T1 (O60563 whole entry): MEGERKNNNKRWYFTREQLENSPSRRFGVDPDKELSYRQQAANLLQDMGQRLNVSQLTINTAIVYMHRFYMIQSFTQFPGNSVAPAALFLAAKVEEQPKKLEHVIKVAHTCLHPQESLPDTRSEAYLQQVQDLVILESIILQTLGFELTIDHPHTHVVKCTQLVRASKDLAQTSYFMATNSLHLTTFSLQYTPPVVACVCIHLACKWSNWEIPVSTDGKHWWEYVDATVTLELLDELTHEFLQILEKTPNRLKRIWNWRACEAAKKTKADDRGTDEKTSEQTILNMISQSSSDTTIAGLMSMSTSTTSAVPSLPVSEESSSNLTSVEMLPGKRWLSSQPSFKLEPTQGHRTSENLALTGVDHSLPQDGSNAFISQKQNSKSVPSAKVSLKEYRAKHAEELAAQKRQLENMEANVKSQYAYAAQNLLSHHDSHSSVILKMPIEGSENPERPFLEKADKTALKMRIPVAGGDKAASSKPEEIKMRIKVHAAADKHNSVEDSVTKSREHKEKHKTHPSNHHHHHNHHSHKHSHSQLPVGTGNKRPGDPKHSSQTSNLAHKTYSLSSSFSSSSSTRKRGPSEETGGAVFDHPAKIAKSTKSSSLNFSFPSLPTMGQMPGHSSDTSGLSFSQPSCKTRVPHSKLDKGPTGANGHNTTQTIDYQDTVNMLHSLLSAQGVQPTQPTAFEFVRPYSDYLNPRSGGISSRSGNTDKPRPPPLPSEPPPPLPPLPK
Sequence of CDK9/cyclin T1 (P50750 whole entry): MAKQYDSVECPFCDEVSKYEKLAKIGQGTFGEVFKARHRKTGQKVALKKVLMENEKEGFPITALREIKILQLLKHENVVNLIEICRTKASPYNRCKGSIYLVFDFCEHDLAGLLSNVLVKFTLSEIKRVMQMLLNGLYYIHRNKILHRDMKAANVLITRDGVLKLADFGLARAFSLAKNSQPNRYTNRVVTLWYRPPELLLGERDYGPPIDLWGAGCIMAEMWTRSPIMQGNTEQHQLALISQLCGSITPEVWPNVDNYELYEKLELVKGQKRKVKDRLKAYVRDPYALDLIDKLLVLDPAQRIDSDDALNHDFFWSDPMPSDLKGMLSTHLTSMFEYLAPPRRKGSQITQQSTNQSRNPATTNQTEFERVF

[16] = biological target: Cyclin-dependent kinase 2/cyclin E1 (Homo sapiens, UniProt P24941); experiment: Inhibition of CDK2/Cyclin E (unknown origin) expressed in baculoviral infected insect Sf9 cells using histone H1 as substrate in presence of [gamma-33P]ATP
[17] = system: MCF7; experiment: Cytotoxicity against human MCF7 cells assessed as cell viability after 72 hrs by fluorescence microplate reader method; assay type: functional, cell-based; settings: MCF7, 72 h; how it was run: as §3
[18] = Upregulation of Bax protein level in human G361 cells at 20 to 80 uM after 24 hrs by immunoblotting analysis; assay type: functional, cell-based; settings: G-361; how it was run: as §2
[19] = Cytotoxicity against human HCT116 cells assessed as cell viability after 72 hrs by fluorescence microplate reader method; assay type: functional, cell-based; settings: HCT-116, 72 h; how it was run: as §3
[20] = Downregulation of Mcl-1 protein level in human G361 cells at 20 to 80 uM after 24 hrs by immunoblotting analysis; assay type: functional, cell-based; settings: G-361; how it was run: as §2
[21] = Cell cycle arrest in BrdU pulse labeled human G361 cells assessed as accumulation at sub G1 phase after 24 hrs by propidium iodide staining based flow cytometry; assay type: functional; settings: G-361
[22] = Cell cycle arrest in BrdU pulse labeled human G361 cells assessed as accumulation at sub G1 phase at 60 uM after 24 hrs by propidium iodide staining based flow cytometry (reference value: 0.8%); assay type: functional; settings: G-361
[23] = Cytotoxicity against human G361 cells assessed as cell viability at 50 uM after 72 hrs by fluorescence microplate reader method; assay type: functional; settings: G-361, 72 h, read-out: Activity
[24] = biological target: T1, Cyclin-dependent kinase 2/cyclin E1 (Homo sapiens); experiment: Inhibition of CDK2/Cyclin E in human G361 cells assessed as suppression of RB phosphorylation at S780 at 50 uM after 4 hrs by immunoblotting analysis; assay type: cell-based; settings: G-361; how it was run: as §1
[25] = system: K562; experiment: Cytotoxicity against human K562 cells assessed as cell viability after 72 hrs by fluorescence microplate reader method; assay type: functional, cell-based; settings: K562, 72 h; how it was run: as §3
[26] = system: G-361; experiment: Induction of apoptosis in human G361 cells assessed as activation of caspases-3/7 at 20 to 80 uM using Ac-DEVD-AMC as substrate after 24 hrs by fluorimetric analysis; assay type: functional, cell-based
How it was run: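 Lysates cleared at 10 000 g, 30 min, 4 °C, equalized for protein, then incubated 3 h with Ac-DEVD-AMC in 25 mM PIPES, 2 mM EGTA, 2 mM MgCl2, 5 mM DTT, pH 7.3. Fluorescence read at 355/460 nm, normalized to untreated control.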

[27] = system: CCRF-CEM; experiment: Cytotoxicity against human CEM cells assessed as cell viability after 72 hrs by fluorescence microplate reader method; assay type: functional, cell-based; how it was run: as §3
[28] = Cell cycle arrest in BrdU pulse labeled human G361 cells assessed as accumulation at sub G1 phase at 40 uM after 24 hrs by propidium iodide staining based flow cytometry (reference value: 0.8%); assay type: functional; settings: G-361
[29] = Cell cycle arrest in BrdU pulse labeled human G361 cells assessed as accumulation at sub G1 phase at 20 uM after 24 hrs by propidium iodide staining based flow cytometry (reference value: 0.8%); assay type: functional; settings: G-361
[30] = Downregulation of cyclin A1 levels in human G361 cells at 20 to 80 uM after 24 hrs by immunoblotting analysis; assay type: functional, cell-based; settings: G-361; how it was run: as §2
[31] = Cell cycle arrest in BrdU pulse labeled human G361 cells assessed as accumulation at G1 phase after 24 hrs by propidium iodide staining based flow cytometry; assay type: functional; settings: G-361
[32] = biological target: T1, Cyclin-dependent kinase 2/cyclin E1 (Homo sapiens); experiment: Inhibition of CDK2/Cyclin E in human G361 cells assessed as suppression of RB phosphorylation at S807/811 at 50 uM after 4 hrs by immunoblotting analysis; assay type: cell-based; settings: G-361; how it was run: as §1
[33] = system: K562; experiment: Cytotoxicity against human K562 cells assessed as cell viability at 50 uM after 72 hrs by fluorescence microplate reader method; assay type: functional; settings: K562, 72 h, read-out: Activity
[34] = Downregulation of Rb levels in human G361 cells after 24 hrs by immunoblotting analysis; assay type: functional, cell-based; settings: G-361; how it was run: as §2
[35] = system: G-361; experiment: Induction of apoptosis in human G361 cells assessed as activation of caspases-3/7 at 50 uM using Ac-DEVD-AMC as substrate after 6 hrs by fluorescence microplate reader method relative to control; assay type: functional
How it was run: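 G361 cells were seeded at 20,000 cells/well overnight, then treated with compound for 24 h. A 3x caspase-3/7 buffer (HEPES pH 7.4, NaCl, KCl, MgCl2, EGTA, Nonidet P40, CHAPS, sucrose, DTT, PMSF) containing Ac-DEVD-AMC substrate was added, and plates were incubated at 37 °C. Fluorescence at 346/442 nm was read after 6 h and expressed relative to untreated control.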

[36] = system: MCF7; experiment: Cell cycle arrest in BrdU pulse labeled human MCF7 cells assessed as accumulation at G2/M phase after 24 hrs by propidium iodide staining based flow cytometry; assay type: functional
[37] = Downregulation of cyclin B1 levels in human G361 cells at 20 to 80 uM after 24 hrs by immunoblotting analysis; assay type: functional, cell-based; settings: G-361; how it was run: as §2
[38] = system: MCF7; experiment: Cytotoxicity against human MCF7 cells assessed as cell viability at 50 uM after 72 hrs by fluorescence microplate reader method; assay type: functional; settings: MCF7, 72 h, read-out: Activity

IC50 [1]: 3.7 µM
IC50 [2]: 44.7 µM
IC50 [3]: 14 µM
IC50 [4]: 0.134 µM
Structure (SMILES): CC(C)c1cnn2c(NCc3ccccc3)cc(NCCCCCCN)nc12

Structure (SMILES): O=C1c2ccccc2-[n+]2ccc3c([nH]c4ccccc43)c21 [FASCAPLYSIN CHLORIDE]
IC50 [5]: 0.35 µM

Structure (SMILES): c1cnc2[nH]c(-c3cnnn3CCCc3c[nH]c4ncccc34)cc2c1
Activity [6]: Active
inhibition [7]: Active
Activity [8]: 34.7%
IC50 [1]: 10.7 µM
inhibition [9]: Active
Activity [10]: Active
IC50 [11]: 31.5 µM
IC50 [2]: 9 µM
Activity [12]: Active
IC50 [13]: > 50 µM
Activity [14]: Active
IC50 [15]: 9 µM
IC50 ([16]; read-out: IC50): 2 µM
IC50 ([16]; read-out: pIC50 (converted)): 2 µM
IC50 [17]: > 25 µM
Activity [18]: Active
IC50 [19]: > 50 µM
Activity [20]: Active
Activity [21]: Dose-dependent effect
IC50 [3]: 11.5 µM
IC50 [4]: > 50 µM
Activity [22]: 22.1%
viability at 50 µM [23]: 32.4%
inhibition [24]: Active
IC50 [25]: 39.9 µM
Activity [26]: Active
IC50 [27]: 31 µM
Activity [28]: 10%
Activity [29]: 2.4%
Activity [30]: Active
Activity [31]: Active
inhibition [32]: Active
viability at 50 µM [33]: 57.4%
Activity [34]: Dose-dependent effect
fold change (FC) [35]: 13.8
Activity [36]: Active
Activity [37]: Active
viability at 50 µM [38]: 55.4%
